The text below walks through data of ChEMBL document CHEMBL1122847, “Antitrichomonal activity of mesoionic thiazolo[3,2-a]pyridines” (1985).

≈ marks a conversion by molar mass, not a printed value. Bounds are passed on as bounds.

Assay [1] has as its system Tritrichomonas suis. Nature of the assay: The minimum lethal concentration (MLC) against Trichomonas foetus. In kind it is functional. The method, boiled down: (§1)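 Broth microdilution in Kupferberg's medium (pH 7.2); compounds serially diluted 200–0.2 µg/mL in duplicate; each well inoculated with T. foetus at 15 parasites/mm3 in broth, overlaid with sterile mineral oil; 30 °C for 48 h; wells examined microscopically for viable parasites; MLC = lowest concentration without viable parasites; single values reflect consistent duplicate end points.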

The species entered for assay [2] is Mesocricetus auratus. Nature of the assay: Value is expressed as the ratio of (Tritrichomonas foetus) animals cured / total number(5) infected at day 4 post treatment after 4 days of treatment.
Assay [3] has as its system Cricetinae gen. sp. Nature of the assay: Value is expressed as the ratio of (Tritrichomonas foetus) animals cured / total number(5) infected at day 1 post treatment after 4 days of treatment. In kind it is functional, Cricetulus griseus. The method, boiled down: (§2)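 From day 3 postinfection, animals got one daily intravaginal 2% (w/w) propylene glycol cream dose plus two daily sc suspension doses (100 mg/kg) for 4 days. Vaginal washings (Kupferberg's medium) were taken days 1 and 4 posttreatment and checked microscopically for viable parasites.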

Assay [4] relates to Cricetinae gen. sp. Nature of the assay: Value is expressed as the ratio of (Tritrichomonas foetus infected) animals cured / total number(5) infected at day 1 post treatment after 4 days of treatment. In kind it is functional, Cricetulus griseus. The method, boiled down: as §2
Assay [5] relates to Cricetinae gen. sp. Put plainly: Value is expressed as the ratio of (Tritrichomonas foetus infected) animals cured / total number(5) infected at day 4 post treatment after 4 days of treatment. In kind it is functional, Cricetulus griseus. The method, boiled down:
as §2

Assay [6] deals with Tritrichomonas suis. Put plainly: The minimum lethal concentration (MLC) is determined in Trichomonas foetus. In kind it is functional. The method, boiled down:
as §1

The species entered for assay [7] is Mesocricetus auratus. Put plainly: Value is expressed as the ratio of (Tritrichomonas foetus infected) animals cured / total number(15) infected at day 1 post treatment after 4 days of treatment.
Assay [8] is filed under the species Mesocricetus auratus. Nature of the assay: Value is expressed as the ratio of (Tritrichomonas foetus infected) animals cured / total number(15) infected at day 4 post treatment after 4 days of treatment.

Turning to `O=[N+]([O-])c1ccc[n+]2c([O-])c(-c3ccccc3)sc12`, the MLC with Tritrichomonas suis [1] was determined as 0.8 µg/mL (≈ 2.94 µM). Moreover, the Activity in the assay listed under Mesocricetus auratus [2] and in the assay with Cricetinae gen. sp. [3] was 0 each time.

In turn, `Br.[NH-]c1c(-c2ccccc2)sc2cccc[n+]12` gave an MLC in the assay with Tritrichomonas suis [1] above 200 µg/mL.

As to `Cc1cccc2sc(-c3ccccc3)c([O-])[n+]12`, in the assay on Tritrichomonas suis [1], the MLC is above 200 µg/mL.

In the assay on Tritrichomonas suis [1], `[O-]c1c(-c2ccc(Cl)cc2)sc2cccc[n+]12` came in with an MLC of 25 µg/mL (≈ 95.5 µM). Also, the Activity in the assay filed under Mesocricetus auratus [2] and with Cricetinae gen. sp. [3] was 0 throughout.

In turn, `Nc1ccc2sc(-c3ccccc3)c([O-])[n+]2c1` yielded an MLC in the assay on Tritrichomonas suis [1] of 100 µg/mL (≈ 413 µM).

As to `COc1ccc(-c2sc3cccc[n+]3c2[O-])cc1`, the MLC with Tritrichomonas suis [1] was 6.25 µg/mL (≈ 24.3 µM). Also, the Activity in the assay listed under Mesocricetus auratus [2] and with Cricetinae gen. sp. [3] was 0 in each case.

Consider `[O-]c1c(Sc2ccc(Cl)cc2)sc2cccc[n+]12`, for which the MLC in the assay on Tritrichomonas suis [1] is above 200 µg/mL.

Turning to `Nc1ccc[n+]2c([O-])c(-c3ccccc3)sc12`, the MLC in the assay with Tritrichomonas suis [1] amounted to 200 µg/mL (≈ 825 µM).

For `CC(=O)[N-]c1c(-c2ccccc2)sc2cccc[n+]12`, in the assay on Tritrichomonas suis [1], the MLC was above 200 µg/mL.

In turn, `[O-]c1c(-c2ccccc2)oc2cccc[n+]12` yielded an MLC in the assay with Tritrichomonas suis [1] above 200 µg/mL. Also, the Activity in the assay filed under Mesocricetus auratus [2] and in the assay on Cricetinae gen. sp. [3] was 0 each time.

`[O-]c1c(-c2cccnc2)sc2cccc[n+]12` yielded an MLC with Tritrichomonas suis [1] of 12.5 µg/mL (≈ 54.8 µM). The Activity in the assay filed under Mesocricetus auratus [2] and in the assay with Cricetinae gen. sp. [3] was 0 throughout.

On to `CC(=O)Nc1ccc(-c2sc3cccc[n+]3c2[O-])cc1`, for which the MLC in the assay with Tritrichomonas suis [1] is above 200 µg/mL.

In the assay with Tritrichomonas suis [1], `[S-]c1c(-c2ccc(Cl)cc2)sc2cccc[n+]12` yielded an MLC above 200 µg/mL.

Compound `[O-]c1c(-c2ccccc2Cl)sc2cccc[n+]12` came in with an MLC in the assay on Tritrichomonas suis [1] of 100 µg/mL (≈ 382 µM). Also, the Activity in the assay filed under Mesocricetus auratus [2] and with Cricetinae gen. sp. [3] was 0 throughout.

Turning to `CCOC(=O)C(Sc1ccccn1)c1ccccc1` (stereo unspecified), the MLC in the assay on Tritrichomonas suis [1] is above 200 µg/mL. In addition, the Activity in the assay with Cricetinae gen. sp. [4] and in the assay on Cricetinae gen. sp. [5] was 0 throughout.

Take `OC1=C(c2ccccc2)SC(c2ccccc2)N1c1ccccc1` (stereo unspecified): the MLC with Tritrichomonas suis [6] is above 200 µg/mL.

The compound `CN(C)c1ccc(-c2sc3cccc[n+]3c2[O-])cc1` came in with an MLC in the assay on Tritrichomonas suis [1] of 0.8 µg/mL (≈ 2.96 µM). For the same compound, the Activity in the assay listed under Mesocricetus auratus [2] and with Cricetinae gen. sp. [3] was 0 in each case.

`[O-]c1c(-c2ccncc2)sc2cccc[n+]12`: the MLC in the assay on Tritrichomonas suis [1] was 50 µg/mL (≈ 219 µM). The Activity in the assay filed under Mesocricetus auratus [2] is 0; with Cricetinae gen. sp. [3] it was 4.

`Nc1ccc(-c2sc3cccc[n+]3c2[O-])cc1`: the MLC with Tritrichomonas suis [1] is 1.6 µg/mL (≈ 6.6 µM). For the same compound, the Activity in the assay listed under Mesocricetus auratus [2] and in the assay on Cricetinae gen. sp. [3] was 0 each time.

`[O-]c1c(/C=C/c2ccccc2)sc2cccc[n+]12` came in with an MLC in the assay with Tritrichomonas suis [1] of 200 µg/mL (≈ 789 µM).

For the compound `[O-]c1c(-c2ccccc2)sc2cccc[n+]12`, in the assay on Tritrichomonas suis [1], the MLC worked out at 12.5 µg/mL (≈ 55 µM). Besides, the Activity in the assay listed under Mesocricetus auratus [2] and in the assay on Cricetinae gen. sp. [3] was 0 throughout.

In the assay on Tritrichomonas suis [1], `CC(C)(C)c1ccc(-c2sc3cccc[n+]3c2[O-])cc1` gave an MLC of 25 µg/mL (≈ 88.2 µM).

The compound `CC(=O)Nc1cccc(-c2sc3cccc[n+]3c2[O-])c1` showed an MLC in the assay with Tritrichomonas suis [1] of 200 µg/mL (≈ 703 µM).

Take `O=C([O-])C(Sc1ccccn1)c1ccccc1.[Na+]` (stereo unspecified): the MLC in the assay on Tritrichomonas suis [1] was above 200 µg/mL. Also, the Activity in the assay with Cricetinae gen. sp. [4] and in the assay with Cricetinae gen. sp. [5] was 0 throughout.

In the case of `Cc1ncc([N+](=O)[O-])n1CCO` [METRONIDAZOLE], the Activity in the assay filed under Mesocricetus auratus [7] and in the assay listed under Mesocricetus auratus [8] was 15 in each case.

`[O-]c1c(-c2ccccc2)sc2ccc3ccccc3[n+]12` came in with an MLC with Tritrichomonas suis [1] above 200 µg/mL.

In the assay on Tritrichomonas suis [1], `O=C([N-]c1c(-c2ccccc2)sc2cccc[n+]12)c1ccccc1` displayed an MLC above 200 µg/mL.

In the assay with Tritrichomonas suis [1], `Cc1ccc(-c2sc3cccc[n+]3c2[O-])cc1` displayed an MLC of 12.5 µg/mL (≈ 51.8 µM). For the same compound, the Activity in the assay filed under Mesocricetus auratus [2] and with Cricetinae gen. sp. [3] was 0 in each case.

In the assay on Tritrichomonas suis [1], `Nc1cccc(-c2sc3cccc[n+]3c2[O-])c1` displayed an MLC of 12.5 µg/mL (≈ 51.6 µM).

In the case of `O=[N+]([O-])c1ccc(-c2sc3cccc[n+]3c2[O-])cc1`, in the assay on Tritrichomonas suis [1], the MLC is above 200 µg/mL.

`[O-]c1c(-c2ccccc2)sc2nccc[n+]12`: in the assay on Tritrichomonas suis [1], the MLC was above 200 µg/mL.

For the compound `COc1ccc(-c2sc3cccc[n+]3c2[S-])cc1`, the MLC with Tritrichomonas suis [1] is above 200 µg/mL.

With `[S-]c1c(-c2ccccc2)sc2cccc[n+]12`, the MLC in the assay on Tritrichomonas suis [1] is above 200 µg/mL.

As to `O=[N+]([O-])c1ccc2sc(-c3ccccc3)c([O-])[n+]2c1`, the MLC in the assay with Tritrichomonas suis [1] came to 200 µg/mL (≈ 735 µM).

Compound `O=[N+]([O-])c1ccccc1-c1sc2cccc[n+]2c1[O-]` returned an MLC in the assay with Tritrichomonas suis [1] of 25 µg/mL (≈ 91.8 µM).

With `[O-]c1c(-c2ccccc2)sc2cncc[n+]12`, the MLC in the assay with Tritrichomonas suis [1] was above 200 µg/mL.

Take `Cc1cc[n+]2c([O-])c(-c3ccccc3)sc2c1`: in the assay on Tritrichomonas suis [1], the MLC amounted to 200 µg/mL (≈ 829 µM).

On to `O=[N+]([O-])c1cccc(-c2sc3cccc[n+]3c2[O-])c1`, for which the MLC with Tritrichomonas suis [1] was above 200 µg/mL.

For the compound `Nc1ccccc1-c1sc2cccc[n+]2c1[O-]`, in the assay on Tritrichomonas suis [1], the MLC turned out to be 3.12 µg/mL (≈ 12.9 µM).

For the compound `[O-]c1c(-c2ccccc2)sc2sc3ccccc3[n+]12`, the MLC in the assay on Tritrichomonas suis [1] is above 200 µg/mL.

With `[O-]c1c(-c2ccccn2)sc2cccc[n+]12`, the MLC with Tritrichomonas suis [1] stood at 25 µg/mL (≈ 110 µM). The Activity in the assay listed under Mesocricetus auratus [2] amounted to 0; in the assay on Cricetinae gen. sp. [3] it was 1.

In the assay on Tritrichomonas suis [1], `[O-]c1c(-c2ccccc2)sc2c(O)ccc[n+]12` showed an MLC above 200 µg/mL.
